Results published in ChEMBL document CHEMBL2424622, “Development of amino-pyrimidine inhibitors of c-Jun N-terminal kinase (JNK): kinase profiling guided optimization of a 1,2,3-benzotriazole lead” (Bioorg Med Chem Lett, 2013).

Experiments:
[1] = target: Vascular endothelial growth factor receptor 3 (Homo sapiens) (UniProt P35916); experiment: Competitive binding affinity to FLT4 (unknown origin) at 10 uM in presence of ATP relative to control
Outline: (§1)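 In vitro ATP-site competition binding assay, part of profiling against a diverse panel of 128 kinases. Each compound was tested at a single concentration of 10 µM. Kinome selectivity was summarized as S15 selectivity scores.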

[2] = target: T1, Ephrin type-B receptor 4 (Homo sapiens) (UniProt P54760); experiment: Competitive binding affinity to EPHB4 (unknown origin) at 10 uM in presence of ATP relative to control; outline: as §1
T1 sequence (whole entry): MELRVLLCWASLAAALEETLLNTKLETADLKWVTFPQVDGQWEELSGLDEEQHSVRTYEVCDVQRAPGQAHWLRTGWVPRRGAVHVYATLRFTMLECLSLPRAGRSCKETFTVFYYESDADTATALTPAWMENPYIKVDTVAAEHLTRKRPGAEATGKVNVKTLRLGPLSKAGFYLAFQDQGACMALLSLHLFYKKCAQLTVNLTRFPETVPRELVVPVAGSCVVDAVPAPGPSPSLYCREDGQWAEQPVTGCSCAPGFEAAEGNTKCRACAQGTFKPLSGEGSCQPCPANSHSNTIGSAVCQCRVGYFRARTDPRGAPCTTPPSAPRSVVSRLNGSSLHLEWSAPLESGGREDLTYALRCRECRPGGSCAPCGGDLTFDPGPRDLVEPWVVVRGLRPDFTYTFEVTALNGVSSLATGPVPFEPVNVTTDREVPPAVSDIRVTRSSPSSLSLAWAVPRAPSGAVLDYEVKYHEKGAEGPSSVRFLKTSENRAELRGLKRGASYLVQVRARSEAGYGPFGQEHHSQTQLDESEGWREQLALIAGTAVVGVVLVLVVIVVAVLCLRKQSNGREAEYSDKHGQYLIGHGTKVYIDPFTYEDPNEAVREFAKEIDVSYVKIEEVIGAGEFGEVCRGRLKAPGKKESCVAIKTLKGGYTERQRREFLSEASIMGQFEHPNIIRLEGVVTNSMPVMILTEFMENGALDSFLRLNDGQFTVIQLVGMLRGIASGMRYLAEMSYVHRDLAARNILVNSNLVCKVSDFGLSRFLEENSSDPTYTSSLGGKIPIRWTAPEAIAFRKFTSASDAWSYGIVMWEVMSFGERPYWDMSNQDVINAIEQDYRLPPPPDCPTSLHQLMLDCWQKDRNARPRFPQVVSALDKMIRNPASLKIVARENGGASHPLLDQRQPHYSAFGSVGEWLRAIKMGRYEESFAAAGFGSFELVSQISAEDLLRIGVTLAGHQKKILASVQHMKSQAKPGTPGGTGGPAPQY

[3] = target: T2, Aurora kinase A (Homo sapiens) (UniProt O14965); experiment: Competitive binding affinity to AURKA (unknown origin) at 10 uM in presence of ATP relative to control
T2 sequence (whole entry): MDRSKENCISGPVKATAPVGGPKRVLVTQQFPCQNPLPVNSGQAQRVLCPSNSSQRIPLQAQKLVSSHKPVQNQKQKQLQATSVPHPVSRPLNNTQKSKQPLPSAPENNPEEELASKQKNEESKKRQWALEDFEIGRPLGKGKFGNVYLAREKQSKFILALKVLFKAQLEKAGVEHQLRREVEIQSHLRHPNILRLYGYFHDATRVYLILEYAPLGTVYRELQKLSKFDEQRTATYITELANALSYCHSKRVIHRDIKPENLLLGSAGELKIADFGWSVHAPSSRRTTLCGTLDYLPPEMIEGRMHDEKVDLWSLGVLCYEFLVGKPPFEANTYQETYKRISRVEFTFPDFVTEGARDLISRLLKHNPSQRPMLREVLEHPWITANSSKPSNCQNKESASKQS

[4] = target: 5'-AMP-activated protein kinase catalytic subunit alpha-1 (Homo sapiens) (UniProt Q13131); experiment: Competitive binding affinity to AMPKalpha1 (unknown origin) at 10 uM in presence of ATP relative to control
[5] = target: Tyrosine-protein kinase ABL2 (Homo sapiens) (UniProt P42684); experiment: Competitive binding affinity to ABL2 (unknown origin) at 10 uM in presence of ATP relative to control
[6] = target: Protein-tyrosine kinase 6 (Homo sapiens) (UniProt Q13882); experiment: Competitive binding affinity to PTK6 (unknown origin) at 10 uM in presence of ATP relative to control
Outline: (§2)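 In vitro ATP-site competition binding assay across a diverse panel of 128 kinases, with compound tested at a single concentration. Kinase selectivity scores (S15) were calculated from the panel profiles.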

[7] = target: Serine/threonine-protein kinase PAK 1 (Homo sapiens) (UniProt Q13153); experiment: Competitive binding affinity to PAK1 (unknown origin) at 10 uM in presence of ATP relative to control; outline: as §2
[8] = target: Mitogen-activated protein kinase 11 (Homo sapiens, UniProt Q15759); experiment: Competitive binding affinity to p38-beta (unknown origin) at 10 uM in presence of ATP relative to control; outline: as §2
[9] = target: T3, Serine/threonine-protein kinase Nek2 (Homo sapiens) (UniProt P51955); experiment: Competitive binding affinity to NEK2 (unknown origin) at 10 uM in presence of ATP relative to control; outline: as §2
T3 sequence (whole entry): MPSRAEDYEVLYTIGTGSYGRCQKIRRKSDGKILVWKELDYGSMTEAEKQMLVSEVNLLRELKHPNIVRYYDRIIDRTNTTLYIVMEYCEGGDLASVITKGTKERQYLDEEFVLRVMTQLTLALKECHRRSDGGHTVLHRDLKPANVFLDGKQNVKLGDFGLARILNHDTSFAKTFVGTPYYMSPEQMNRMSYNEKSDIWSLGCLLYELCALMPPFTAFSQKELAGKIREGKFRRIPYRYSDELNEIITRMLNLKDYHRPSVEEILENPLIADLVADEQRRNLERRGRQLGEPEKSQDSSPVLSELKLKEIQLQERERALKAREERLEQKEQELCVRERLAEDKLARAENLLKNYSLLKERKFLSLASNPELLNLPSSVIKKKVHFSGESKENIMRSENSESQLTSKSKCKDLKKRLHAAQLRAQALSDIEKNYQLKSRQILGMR

[10] = target: Serine/threonine-protein kinase MARK2 (Homo sapiens) (UniProt Q7KZI7); experiment: Competitive binding affinity to MARK2 (unknown origin) at 10 uM in presence of ATP relative to control; outline: as §2
[11] = target: Mitogen-activated protein kinase 9 (Homo sapiens, UniProt P45984); experiment: Competitive binding affinity to JNK2 (unknown origin) at 10 uM in presence of ATP relative to control
Outline: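 In vitro ATP-site competition binding assay across a diverse panel of 128 kinases, with each compound tested at a single concentration. Kinase binding is expressed relative to control.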

[12] = target: Tyrosine-protein kinase JAK2 (Homo sapiens) (UniProt O60674); experiment: Competitive binding affinity to JAK2 kinase domain 2 (unknown origin) at 10 uM in presence of ATP relative to control; outline: as §1
[13] = target: Tyrosine-protein kinase HCK (Homo sapiens) (UniProt P08631); experiment: Competitive binding affinity to HCK (unknown origin) at 10 uM in presence of ATP relative to control; outline: as §1

Serine/threonine-protein kinase PAK 1 (Homo sapiens), sequence (Q13153 whole entry): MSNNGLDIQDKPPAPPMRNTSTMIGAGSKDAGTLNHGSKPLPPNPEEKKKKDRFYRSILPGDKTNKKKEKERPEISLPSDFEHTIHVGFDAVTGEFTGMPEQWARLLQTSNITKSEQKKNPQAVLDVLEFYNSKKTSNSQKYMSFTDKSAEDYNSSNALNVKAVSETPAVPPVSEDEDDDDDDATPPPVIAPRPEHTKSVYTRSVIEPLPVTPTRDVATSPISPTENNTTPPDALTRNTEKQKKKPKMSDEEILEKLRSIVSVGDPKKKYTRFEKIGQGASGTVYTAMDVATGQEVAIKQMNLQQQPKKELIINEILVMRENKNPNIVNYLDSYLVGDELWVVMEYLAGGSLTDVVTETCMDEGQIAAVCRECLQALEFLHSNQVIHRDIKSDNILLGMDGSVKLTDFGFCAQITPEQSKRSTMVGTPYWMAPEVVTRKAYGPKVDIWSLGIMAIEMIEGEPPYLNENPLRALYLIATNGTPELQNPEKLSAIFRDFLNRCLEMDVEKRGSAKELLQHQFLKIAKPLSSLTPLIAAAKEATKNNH
Tyrosine-protein kinase JAK2 (Homo sapiens), sequence (O60674 whole entry, the tested form may be a part): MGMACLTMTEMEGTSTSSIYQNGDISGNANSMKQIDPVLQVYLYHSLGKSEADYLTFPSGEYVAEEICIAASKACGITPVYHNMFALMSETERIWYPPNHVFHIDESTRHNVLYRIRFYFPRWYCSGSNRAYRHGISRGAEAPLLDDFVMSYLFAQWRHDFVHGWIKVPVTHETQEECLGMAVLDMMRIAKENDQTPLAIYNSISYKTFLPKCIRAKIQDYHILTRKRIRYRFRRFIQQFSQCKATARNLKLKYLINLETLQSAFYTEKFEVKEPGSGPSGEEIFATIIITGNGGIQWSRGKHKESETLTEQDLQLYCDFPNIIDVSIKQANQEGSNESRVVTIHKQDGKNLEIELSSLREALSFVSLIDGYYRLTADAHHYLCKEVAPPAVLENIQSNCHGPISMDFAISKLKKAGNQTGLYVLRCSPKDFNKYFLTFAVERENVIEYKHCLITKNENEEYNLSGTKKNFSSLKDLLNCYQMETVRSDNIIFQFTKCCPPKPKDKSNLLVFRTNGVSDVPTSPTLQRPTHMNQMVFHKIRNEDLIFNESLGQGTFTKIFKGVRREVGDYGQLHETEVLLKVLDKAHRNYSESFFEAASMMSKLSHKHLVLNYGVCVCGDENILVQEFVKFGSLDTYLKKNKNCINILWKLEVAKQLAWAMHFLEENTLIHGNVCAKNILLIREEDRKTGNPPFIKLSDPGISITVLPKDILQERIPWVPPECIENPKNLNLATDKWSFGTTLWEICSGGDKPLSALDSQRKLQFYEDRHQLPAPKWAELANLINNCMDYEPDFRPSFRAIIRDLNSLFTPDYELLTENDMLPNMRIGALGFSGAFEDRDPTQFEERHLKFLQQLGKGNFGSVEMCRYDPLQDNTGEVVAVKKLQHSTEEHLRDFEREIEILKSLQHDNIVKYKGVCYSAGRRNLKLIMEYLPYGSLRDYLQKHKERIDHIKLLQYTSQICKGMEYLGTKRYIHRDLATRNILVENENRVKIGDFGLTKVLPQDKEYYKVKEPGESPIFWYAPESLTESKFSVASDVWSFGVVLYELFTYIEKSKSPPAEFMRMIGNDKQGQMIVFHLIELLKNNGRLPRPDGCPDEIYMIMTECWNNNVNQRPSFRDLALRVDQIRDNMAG
Mitogen-activated protein kinase 9, sequence (P45984 whole entry, looked up): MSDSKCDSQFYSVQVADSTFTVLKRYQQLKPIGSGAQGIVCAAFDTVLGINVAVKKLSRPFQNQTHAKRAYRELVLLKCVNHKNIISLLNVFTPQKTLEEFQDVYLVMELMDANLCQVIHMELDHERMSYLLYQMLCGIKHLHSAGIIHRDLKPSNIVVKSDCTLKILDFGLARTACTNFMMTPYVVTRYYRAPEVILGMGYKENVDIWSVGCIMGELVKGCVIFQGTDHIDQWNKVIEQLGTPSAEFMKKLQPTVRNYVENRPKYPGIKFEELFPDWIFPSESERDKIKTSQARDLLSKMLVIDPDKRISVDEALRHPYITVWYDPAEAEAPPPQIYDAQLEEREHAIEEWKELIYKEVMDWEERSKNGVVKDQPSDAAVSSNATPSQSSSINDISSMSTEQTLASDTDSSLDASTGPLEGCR
5'-AMP-activated protein kinase catalytic subunit alpha-1 (Homo sapiens), sequence (Q13131 whole entry, looked up): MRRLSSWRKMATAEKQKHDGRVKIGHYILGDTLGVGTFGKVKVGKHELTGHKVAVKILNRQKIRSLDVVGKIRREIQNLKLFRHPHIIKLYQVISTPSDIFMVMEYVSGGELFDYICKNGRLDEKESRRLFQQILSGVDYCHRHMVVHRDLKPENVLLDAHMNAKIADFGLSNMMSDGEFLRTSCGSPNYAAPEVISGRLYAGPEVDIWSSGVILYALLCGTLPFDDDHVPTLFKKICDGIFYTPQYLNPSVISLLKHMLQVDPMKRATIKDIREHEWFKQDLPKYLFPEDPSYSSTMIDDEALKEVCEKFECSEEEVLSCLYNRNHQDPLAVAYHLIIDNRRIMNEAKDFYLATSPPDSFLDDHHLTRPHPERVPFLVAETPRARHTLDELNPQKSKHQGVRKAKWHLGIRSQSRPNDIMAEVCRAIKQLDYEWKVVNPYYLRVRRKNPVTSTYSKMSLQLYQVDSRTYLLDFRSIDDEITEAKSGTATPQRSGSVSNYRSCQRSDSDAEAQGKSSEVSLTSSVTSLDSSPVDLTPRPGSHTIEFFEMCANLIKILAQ
Tyrosine-protein kinase ABL2 (Homo sapiens), sequence (P42684 whole entry): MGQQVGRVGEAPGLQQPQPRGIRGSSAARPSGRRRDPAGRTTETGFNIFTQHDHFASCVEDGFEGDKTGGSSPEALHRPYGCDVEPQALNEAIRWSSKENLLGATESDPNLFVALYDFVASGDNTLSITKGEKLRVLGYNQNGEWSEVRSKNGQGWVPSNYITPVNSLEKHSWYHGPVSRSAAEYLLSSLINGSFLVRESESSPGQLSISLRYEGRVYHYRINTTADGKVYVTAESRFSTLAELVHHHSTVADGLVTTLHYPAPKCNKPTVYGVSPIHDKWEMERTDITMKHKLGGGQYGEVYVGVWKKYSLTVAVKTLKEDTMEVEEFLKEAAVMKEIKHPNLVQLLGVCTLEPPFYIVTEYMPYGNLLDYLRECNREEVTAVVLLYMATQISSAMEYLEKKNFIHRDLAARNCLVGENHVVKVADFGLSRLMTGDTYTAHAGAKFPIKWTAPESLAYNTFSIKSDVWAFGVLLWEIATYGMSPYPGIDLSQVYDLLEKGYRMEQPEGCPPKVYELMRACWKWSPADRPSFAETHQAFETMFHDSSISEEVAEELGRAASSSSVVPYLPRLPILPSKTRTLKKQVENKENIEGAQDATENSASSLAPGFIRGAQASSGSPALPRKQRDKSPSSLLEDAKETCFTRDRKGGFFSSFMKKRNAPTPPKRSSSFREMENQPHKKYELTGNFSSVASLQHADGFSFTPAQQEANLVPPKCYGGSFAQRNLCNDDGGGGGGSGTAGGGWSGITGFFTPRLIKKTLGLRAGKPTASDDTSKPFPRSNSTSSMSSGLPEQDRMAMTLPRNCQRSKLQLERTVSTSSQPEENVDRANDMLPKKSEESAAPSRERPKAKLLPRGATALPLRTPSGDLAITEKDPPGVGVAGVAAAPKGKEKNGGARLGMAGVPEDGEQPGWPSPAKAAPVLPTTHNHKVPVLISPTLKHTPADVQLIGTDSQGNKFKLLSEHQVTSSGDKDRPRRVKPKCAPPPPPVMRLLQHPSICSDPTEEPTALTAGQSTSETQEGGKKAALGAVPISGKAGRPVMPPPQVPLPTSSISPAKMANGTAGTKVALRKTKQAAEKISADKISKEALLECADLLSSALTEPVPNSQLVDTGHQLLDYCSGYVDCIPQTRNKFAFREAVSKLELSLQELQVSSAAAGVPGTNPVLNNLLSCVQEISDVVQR
Mitogen-activated protein kinase 11, sequence (Q15759 whole entry): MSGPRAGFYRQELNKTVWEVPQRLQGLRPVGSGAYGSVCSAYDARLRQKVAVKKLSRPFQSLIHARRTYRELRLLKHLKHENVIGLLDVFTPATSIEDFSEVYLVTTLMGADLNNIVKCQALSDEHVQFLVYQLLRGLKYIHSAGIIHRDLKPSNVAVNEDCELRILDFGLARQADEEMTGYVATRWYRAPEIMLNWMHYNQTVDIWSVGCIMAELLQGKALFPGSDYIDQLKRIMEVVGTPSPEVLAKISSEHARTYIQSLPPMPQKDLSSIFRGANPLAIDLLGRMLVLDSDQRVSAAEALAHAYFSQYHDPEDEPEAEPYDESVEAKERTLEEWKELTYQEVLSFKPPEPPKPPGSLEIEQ
Serine/threonine-protein kinase MARK2 (Homo sapiens), sequence (Q7KZI7 whole entry): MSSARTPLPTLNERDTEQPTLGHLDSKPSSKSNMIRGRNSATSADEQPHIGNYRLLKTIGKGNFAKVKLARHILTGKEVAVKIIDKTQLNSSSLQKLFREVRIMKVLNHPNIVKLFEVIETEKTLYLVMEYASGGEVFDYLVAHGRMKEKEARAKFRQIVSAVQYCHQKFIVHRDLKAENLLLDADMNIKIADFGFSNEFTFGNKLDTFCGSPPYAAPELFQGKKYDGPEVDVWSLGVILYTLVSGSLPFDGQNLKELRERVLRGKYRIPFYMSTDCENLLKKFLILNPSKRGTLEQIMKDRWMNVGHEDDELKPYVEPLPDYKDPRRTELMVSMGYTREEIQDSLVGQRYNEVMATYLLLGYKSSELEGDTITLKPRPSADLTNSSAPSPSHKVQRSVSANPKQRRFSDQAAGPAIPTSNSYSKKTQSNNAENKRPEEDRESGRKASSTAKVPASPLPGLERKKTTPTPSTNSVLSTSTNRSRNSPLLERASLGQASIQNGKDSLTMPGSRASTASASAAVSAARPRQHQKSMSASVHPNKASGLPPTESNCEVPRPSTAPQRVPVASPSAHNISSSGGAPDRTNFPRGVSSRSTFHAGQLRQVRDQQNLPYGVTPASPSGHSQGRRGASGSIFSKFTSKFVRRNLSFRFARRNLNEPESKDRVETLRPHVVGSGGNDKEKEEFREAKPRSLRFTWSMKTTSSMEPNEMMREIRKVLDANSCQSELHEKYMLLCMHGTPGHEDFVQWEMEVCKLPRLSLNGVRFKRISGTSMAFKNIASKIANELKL

Row | SMILES | inhibition [1] | inhibition [2] | inhibition [3] | inhibition [4] | inhibition [5] | inhibition [6] | inhibition [7] | inhibition [8] | inhibition [9] | inhibition [10] | inhibition [11] | inhibition [12] | inhibition [13]
1 | CS(=O)(=O)CCCOc1cccc2c1ccn2-c1ccnc(N[C@H]2CC[C@H](C(=O)N3CCC(O)CC3)CC2)n1 | – | – | – | – | – | – | – | > 85% | – | – | > 85% | – | –
2 | N[C@H]1CC[C@H](Nc2nccc(-n3nnc4ccccc43)n2)CC1 | < 50% | < 50% | < 50% | 86% | 89% | < 50% | < 50% | < 50% | < 50% | 78% | 100% | < 50% | 78%
3 | O=C([C@H]1CC[C@H](Nc2nccc(-n3nnc4ccccc43)n2)CC1)N1CCOCC1 | < 50% | < 50% | 80% | < 50% | < 50% | < 50% | < 50% | < 50% | < 50% | < 50% | 98% | < 50% | < 50%

More lines, now with the values ahead:

Row | inhibition [1] | inhibition [2] | inhibition [3] | inhibition [4] | inhibition [5] | inhibition [6] | inhibition [7] | inhibition [8] | inhibition [9] | inhibition [10] | inhibition [11] | inhibition [12] | inhibition [13] | SMILES
4 | < 50% | < 50% | < 50% | < 50% | < 50% | < 50% | < 50% | < 50% | < 50% | < 50% | 99% | < 50% | < 50% | O[C@H]1CC[C@H](Nc2nccc(-n3ncc4ccccc43)n2)CC1
5 | < 50% | < 50% | < 50% | < 50% | < 50% | < 50% | < 50% | < 50% | < 50% | < 50% | 99% | < 50% | < 50% | O[C@H]1CC[C@H](Nc2nccc(-n3ccc4ccccc43)n2)CC1
6 | 87% | 100% | 92% | 92% | < 50% | 78% | 68% | < 50% | < 50% | 88% | 93% | 96% | 66% | O[C@H]1CC[C@H](Nc2nccc(-c3n[nH]c4ccccc34)n2)CC1
7 | < 50% | < 50% | < 50% | < 50% | < 50% | < 50% | < 50% | < 50% | < 50% | < 50% | 99% | 72% | < 50% | O[C@H]1CC[C@H](Nc2nccc(-n3nnc4ccccc43)n2)CC1
